Structures are written as SMILES.

A short description of the data set: Toxicity liver stage against HepG2, at 10uM. It counts as cell-based. Also on record: test concentration 10 uM, cell line HepG2-A16-CD81EGFP. As to conditions: human, HepG2-A16-CD81EGFP cells; read-out: INHIBITION
An outline of the steps:
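Uninfected HepG2-A16-CD81EGFP cells, 3 × 10^3 per well, 1536-well, plated on prespotted compound at 10 μM final, parasite-free screening media added to match infected plates; puromycin 10 μM positive, DMSO 0.5% negative; run in parallel with 48 h PbLuc assay at 37 °C, 5% CO2; viability by CellTiter-Glo luminescence, normalized to controls.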
For `Cc1cc(N2CCC(O)CC2)nc(C)n1`, the cytotoxicity at 10 µM was -74.7%.

Consider `CN1C[C@@H](F)[C@@H](OCc2nc3ccccc3n2C)C1`, for which the cytotoxicity at 10 µM was found to be 0.876%. The same measure for `CN(CCC(O)c1ccccc1)Cc1ccccc1C#N` (configuration not stated): 6.87%; for `COc1ccc(CN2CC(O)CN(C(=O)C3CCC3)CC2=O)cc1` (configuration not stated): -12.8%.

With `COCCNC(=O)Cc1cnc(-n2cccc2)s1`, the cytotoxicity at 10 µM was -3.35%. Under `COCC(=O)NCC(Cc1cccc(F)c1)n1cccc1` (configuration not stated) stands 2.55%; under `O=c1ccc2c([nH]1)CCN(S(=O)(=O)c1ccc3c(c1)CCCC3)C2`, -4.63%; under `Cc1cc(C(O)CCNC(=O)COc2ccccc2C)c(C)o1` (configuration not stated), 2.86%. The same measure for `O=C(C1CCOCC1)N1C[C@H]2CNC[C@H]2C1`: -8.58%. Under `CCCS(=O)(=O)N1CCC2(CC1)COCCN(C(C)=O)C2` stands 15.9%; under `CN1C(=O)CC2(CCN(S(=O)(=O)c3cccs3)CC2)c2ccccc21`, 1.86%; under `C[C@@H]1C[C@@H]2CCN(Cc3nccs3)C[C@H]2O1`, -3.15%. For the compound `COCCN1CCCC12CCCN(c1nncs1)C2` (configuration not stated), the cytotoxicity at 10 µM amounted to 9.79%. For `O=S(=O)(C1CC1)N1CCn2c(Cn3cccn3)cnc2C1`, the cytotoxicity at 10 µM came to 12.4%.

As for `CCCS(=O)(=O)N1CCC2(CCCN(c3ncc(F)cn3)C2)C1` (configuration not stated), the cytotoxicity at 10 µM was 13.4%. The same measure for `Fc1cccc(N2CCOC3(CCCN(c4cnccn4)C3)C2)c1` (configuration not stated): 5.89%; for `Cc1ccc(-c2csc(N)c2C#N)c(C)c1`: 10.5%. With `O=C(NCCN1CCC(c2cccs2)CC1)c1ccccc1C(F)(F)F`, the cytotoxicity at 10 µM was -20.2%. The same measure for `CN(C)C(=O)CO[C@@H]1CC[C@H]2[C@H]1OCCN2C(=O)C1CCOCC1`: -7.56%; for `COc1ccc(CCC(=O)N(C)Cc2c(C)nn(C)c2C)cc1`: -0.734%; for `CC1(c2ncc(CN3CCSCC3)cn2)CCCCO1` (configuration not stated): 2.12%. Under `CN(C)C(=O)C1(c2cnccn2)CCCN1C(=O)Cc1ccsc1` (configuration not stated) stands -1.84%; under `CNC(=O)C1(CCCc2cccnc2)CCCCN1` (configuration not stated), 2.34%; under `Cc1ccc(-n2cnc(Cl)c2CO)cc1`, -0.303%. The same measure for `O=C(NCCNCc1cccc2c1OCCCO2)C1CCCC1`: 8.08%; for `Cc1ccc(N2CCCC(N(C)Cc3nc(C)c(C)o3)C2)nn1` (configuration not stated): 3.15%; for `CC(C)(C)c1noc(CNc2ccccc2N2CCC(O)CC2)n1`: 0.965%. With `O=C(O)[C@H]1CCCN1CCOc1cccc(Cl)c1`, the cytotoxicity at 10 µM was 17%. With `O=C(Nc1ccc(Cn2cccn2)cc1)N1CCC2(CC1)OCCO2`, the cytotoxicity at 10 µM is 6.09%. Under `CNC(=O)CN(C(=O)c1ccc(SC)o1)c1cccc(F)c1` stands 10.3%; under `Cc1cc(NC(=O)C(c2cccc(F)c2)N2CCOCC2)ccn1` (configuration not stated), 0.278%; under `CSCC(CCO)NC(=O)Nc1cc(C)ccc1C` (configuration not stated), -17%. Under `CC(C)CNC(=O)c1ccc2nnc(C3CCN(S(C)(=O)=O)C3)n2c1` (configuration not stated) stands 5.09%; under `Cc1nc2c(c(N3CCCOCC3)n1)CCN(c1nccs1)CC2`, 3.08%; under `Cc1cccc(C)c1OC1CN(Cc2cnc(N3CCCC3)nc2)C1`, 1.35%. The same measure for `CNc1ncc(CN(C)Cc2cc(O)c3cc(F)ccc3n2)cn1`: 1.95%. With `Cc1cc(-n2cccn2)ccc1CN1CCC(O)(CN2CCCCC2)C1` (configuration not stated), the cytotoxicity at 10 µM was found to be 6.2%. Regarding `CC[C@H]1COCCN1C(=O)c1cnc(C(C)C)nc1C`, the cytotoxicity at 10 µM amounted to 8.51%.

Regarding `CN(CC1Cc2ccccc2CN1C)C(=O)CSc1nccn1C` (configuration not stated), the cytotoxicity at 10 µM was -10.8%. The same measure for `CC(C(=O)N(C)C)N1CCc2onc(-c3cccc(F)c3)c2C1` (configuration not stated): -6.93%. Take `OCC1COCCN(Cc2cc(C3CCCCC3)no2)C1` (configuration not stated): the cytotoxicity at 10 µM is 6.44%. Under `c1ccc(OCc2noc(CN3CCN(C4CCCC4)CC3)n2)cc1` stands -6.66%. The same measure for `CC(C)Cc1nc(CCn2cncn2)n(-c2ccc3c(c2)OCCO3)n1`: 12.5%; for `COCCN1CCC2(CC1)CC(c1ccccc1)C(=O)N2C` (configuration not stated): 7.91%; for `CCc1n[nH]c(C(=O)N2CCC3(CCCN(CCOC)C3=O)C2)c1C` (configuration not stated): 6.38%. The same measure for `COCC1(CNc2cc(C(C)C)nc(N)n2)CC1`: 29.4%; for `CC(C)Oc1cccc(CN2CCC(C(C)N3CCOCC3)CC2)c1` (configuration not stated): -5.84%; for `CC(C)c1cc(CN2CCC(N)CC2)on1`: -10.7%.

Turning to `CC(NCc1ccccc1Cl)c1ccc2[nH]c(=O)[nH]c2c1` (configuration not stated), the cytotoxicity at 10 µM was -9.7%. Under `Cc1nc2cc(=O)[nH]n2c(C)c1CC(=O)NCc1ccc(C#N)cc1` stands -3.34%; under `O=C(CSc1ccccc1F)NS(=O)(=O)c1ccc2c(c1)OCCO2`, -4.36%; under `CC(=O)Nc1nc(C(=O)N2CCCC2c2noc(C(C)C)n2)cs1` (configuration not stated), -20.1%. Under `CCn1ccnc1CN1CCCC1c1noc(C2CC2)n1` (configuration not stated) stands -17.4%. Under `Cc1nc(C2CCCN(C(=O)c3cc(Cl)c[nH]3)C2)sc1C` (configuration not stated) stands -21.5%.

`Cc1nc(C)n(C2CCCN(C(=O)c3c[nH]c(C(C)C)n3)C2)n1` (configuration not stated): the cytotoxicity at 10 µM is -19.9%. As for `c1cnn(CC2CCCN2Cc2ccc(-n3cccn3)cc2)c1` (configuration not stated), the cytotoxicity at 10 µM is -4.8%.

Turning to `CC(C)c1nc(CN2CCCC2CN2CCCC2)cs1` (configuration not stated), the cytotoxicity at 10 µM is 6.72%. The same measure for `Cc1ccc(CNC(=O)Nc2nnc(C)s2)cn1`: -0.243%; for `Cc1ccc(CC(=O)N2CCc3nnc(N(C)C)cc3C2)cn1`: -8.16%; for `Cc1nccn1C1CCCN(C(=O)c2cc3ccccc3[nH]2)C1` (configuration not stated): -12.2%.

Regarding `CC(C)c1nnc2n1CCN(C(=O)c1cccc(C(F)(F)F)c1)C2`, the cytotoxicity at 10 µM came to 4.09%. Take `CC(C)c1nc(C2CCCN(Cc3nnc(C4CC4)o3)C2)no1` (configuration not stated): the cytotoxicity at 10 µM is 5.65%. As for `COCCc1noc(CN2CCCC(Cn3nc(C)nc3C)C2)n1` (configuration not stated), the cytotoxicity at 10 µM was -6.41%. The same measure for `O=C(CN1CCOC(Cn2cccn2)C1)Nc1nncs1` (configuration not stated): 4.79%; for `CN(C)[C@@H]1CN(Cc2ccc(O)cc2)C[C@H]1c1cn(C)c2ccccc12`: 2.39%. Under `CCC(C)[C@H](N)c1nnc(SCC(=O)Nc2ccc(Br)cc2)o1` (some centres not stated) stands -3.48%; under `CNC(=O)CN1CC[C@H]2CN(C(=O)c3cc[nH]n3)C[C@H]2C1`, 0.53%.

As to `Cc1noc(C)c1CN1CCc2ncc(CN3CCCC3)n2CC1`, the cytotoxicity at 10 µM was determined as 0.78%.

Consider `Cn1ccc(C(=O)N2CCC[C@]3(C[C@@H](OCc4ccccn4)CO3)C2)n1`, for which the cytotoxicity at 10 µM turned out to be 0.333%. The same measure for `O=C(C1CCOCC1)N1CC[C@H]2[C@H]1CCN2c1nncs1`: -4.78%. The same measure for `CCOCc1cnc2n1CCN(Cc1nc(C)cs1)C2C` (configuration not stated): 10.2%; for `CCn1cc2c(n1)CN(Cc1ccncc1)CC2COCC1CC1` (configuration not stated): 6.59%.

The record behind these values is ChEMBL document CHEMBL4513216, “Probing the Open Global Health Chemical Diversity Library for Multistage-Active Starting Points for Next-Generation Antimalarials” (ACS Infect Dis, 2020).
